From ChEMBL document CHEMBL1154352, “Toll-like receptor 7 selective synthetic oligoribonucleotide agonists: synthesis and structure-activity relationship studies” (J Med Chem, 2009)
Calls of active or inactive are those of the source. The calls are words filed in the database; no cut-off is given here.

Tested on: Mus musculus
Assay: Immunomodulatory activity in wild-type C57BL/6 mouse assessed as induction of IL12 release at 10 mg/kg, sc after 2 hrs by ELISA
Type: functional, organism-based
Set-up: dose 10 mg/kg
Summary of the method: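 Female C57BL/6 wild-type mice, 5–8 weeks old, n=3; compounds given subcutaneously at 10 or 25 mg/kg. Retro-orbital blood at 2 h; serum cytokines by mouse Luminex multiplex or IL-12 ELISA.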

Nc1ccn([C@@H]2O[C@H](COP(=O)(S)O[C@H]3[C@@H](O)[C@H](n4cnc5c(N)ncnc54)O[C@@H]3CO)[C@@H](OP(=O)(S)OC[C@H]3O[C@@H](n4ccc(=O)[nH]c4=O)[C@H](O)[C@@H]3OP(=O)(S)OC[C@H]3O[C@@H](n4ccc5c(=O)[nH]c(N)nc54)[C@H](O)[C@@H]3OP(=O)(S)OC[C@H]3O[C@@H](n4ccc(N)nc4=O)[C@H](O)[C@@H]3OP(=O)(S)OC[C@H]3O[C@@H](n4ccc5c(=O)[nH]c(N)nc54)[C@H](O)[C@@H]3OP(=O)(S)OC[C@H]3O[C@@H](n4cnc5c(N)ncnc54)[C@H](O)[C@@H]3OP(=O)(S)OC[C@H]3O[C@@H](n4ccc5c(=O)[nH]c(N)nc54)[C@H](O)[C@@H]3OP(=O)(S)OC[C@H]3O[C@@H](n4ccc(N)nc4=O)[C@H](O)[C@@H]3OP(=O)(S)OC[C@H]3O[C@@H](n4ccc(=O)[nH]c4=O)[C@H](O)[C@@H]3OP(=O)(S)OC[C@H]3O[C@@H](n4ccc(=O)[nH]c4=O)[C@H](O)[C@@H]3OP(=O)(S)OCC(O)COP(=O)(S)O[C@H]3[C@@H](O)[C@H](n4ccc(=O)[nH]c4=O)O[C@@H]3COP(=O)(S)O[C@H]3[C@@H](O)[C@H](n4ccc(=O)[nH]c4=O)O[C@@H]3COP(=O)(S)O[C@H]3[C@@H](O)[C@H](n4ccc(N)nc4=O)O[C@@H]3COP(=O)(S)O[C@H]3[C@@H](O)[C@H](n4ccc5c(=O)[nH]c(N)nc54)O[C@@H]3COP(=O)(S)O[C@H]3[C@@H](O)[C@H](n4cnc5c(N)ncnc54)O[C@@H]3COP(=O)(S)O[C@H]3[C@@H](O)[C@H](n4ccc5c(=O)[nH]c(N)nc54)O[C@@H]3COP(=O)(S)O[C@H]3[C@@H](O)[C@H](n4ccc(N)nc4=O)O[C@@H]3COP(=O)(S)O[C@H]3[C@@H](O)[C@H](n4ccc5c(=O)[nH]c(N)nc54)O[C@@H]3COP(=O)(S)O[C@H]3[C@@H](O)[C@H](n4ccc(=O)[nH]c4=O)O[C@@H]3COP(=O)(S)O[C@H]3[C@@H](O)[C@H](n4ccc(N)nc4=O)O[C@@H]3COP(=O)(S)O[C@H]3[C@@H](O)[C@H](n4cnc5c(N)ncnc54)O[C@@H]3CO)[C@H]2O)c(=O)n1 (stereo partly specified)
Activity: Active
